According to ChEMBL document CHEMBL2157903, “2-Arylbenzofuran-based molecules as multipotent Alzheimer's disease modifying agents” (Eur J Med Chem, 2012):
Activity calls are given as the source filed them. No cut-off for these calls is given here.

Columns and labels:
[1] = Inhibition of amyloid beta (25 to 35) fibril formation incubated up to 6 hrs by UV-Vis spectrophotometric analysis
Summary of the method: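 Aβ25-35, sonicated 1 min, was mixed in 10 mM phosphate buffer (pH 7.2) with compound added in MeOH, on ice. Polymerization was followed by UV-visible spectroscopy at 190–380 nm over 0–6 h. Compound-alone spectra were subtracted, and peptide-alone and curcumin controls were run in parallel. IC50 (0.1–50 range) came from a sigmoidal least-squares fit. At least three independent runs.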

[2] = molecular target: Cholinesterase (Homo sapiens, UniProt P06276); test: Inhibition of human serum BuChE using butyrylthiocholine iodide as substrate preincubated for 20 mins prior to substrate addition by Ellman's method
Chain of Cholinesterase (P06276 whole entry): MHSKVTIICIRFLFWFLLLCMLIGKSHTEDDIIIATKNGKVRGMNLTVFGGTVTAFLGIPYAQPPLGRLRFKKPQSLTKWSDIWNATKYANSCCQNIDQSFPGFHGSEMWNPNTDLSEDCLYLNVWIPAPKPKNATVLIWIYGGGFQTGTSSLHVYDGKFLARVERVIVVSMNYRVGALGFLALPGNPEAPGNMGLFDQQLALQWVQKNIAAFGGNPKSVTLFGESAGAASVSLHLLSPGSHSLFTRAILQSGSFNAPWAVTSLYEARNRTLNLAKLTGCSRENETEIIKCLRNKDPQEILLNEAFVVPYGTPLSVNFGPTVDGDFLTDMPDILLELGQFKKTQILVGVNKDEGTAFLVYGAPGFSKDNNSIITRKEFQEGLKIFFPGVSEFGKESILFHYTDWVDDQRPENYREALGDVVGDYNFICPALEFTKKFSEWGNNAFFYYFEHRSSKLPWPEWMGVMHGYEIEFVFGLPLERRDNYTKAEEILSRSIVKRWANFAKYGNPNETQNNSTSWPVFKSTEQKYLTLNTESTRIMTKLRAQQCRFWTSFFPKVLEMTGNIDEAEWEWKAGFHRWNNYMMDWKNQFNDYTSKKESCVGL
Summary of the method: (§1)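 Ellman method with acetylthiocholine iodide (AChE) or butyrylthiocholine iodide (BuChE) as substrate. Enzyme and inhibitor preincubated 20 min at 37 °C before substrate addition. Blanks without enzyme corrected for non-enzymatic hydrolysis. Five inhibitor concentrations giving 20-80% inhibition. IC50 from linear regression of % inhibition vs log final concentration. Mean of two or three independent measurements, each in triplicate.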

[3] = molecular target: T1, Cannabinoid receptor 2 (Homo sapiens, UniProt P34972); test: Displacement of [3H]CP-55940 from human recombinant CB2 receptor expressed in HEK293 cells after 90 mins; type: cell-based
T1 sequence (P34972 whole entry): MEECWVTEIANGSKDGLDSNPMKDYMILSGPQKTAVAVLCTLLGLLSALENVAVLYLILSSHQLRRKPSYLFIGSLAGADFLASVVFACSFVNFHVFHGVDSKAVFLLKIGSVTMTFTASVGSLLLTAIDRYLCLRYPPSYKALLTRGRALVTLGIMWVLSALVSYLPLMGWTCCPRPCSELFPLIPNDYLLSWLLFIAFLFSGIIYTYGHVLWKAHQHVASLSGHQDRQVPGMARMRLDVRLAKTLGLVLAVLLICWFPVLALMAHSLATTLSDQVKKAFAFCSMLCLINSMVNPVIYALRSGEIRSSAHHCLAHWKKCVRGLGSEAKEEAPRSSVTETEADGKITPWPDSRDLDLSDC
Summary of the method: (§2)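 Membranes from HEK-293 cells stably expressing human recombinant CB1 (Bmax 2.5 pmol/mg) or CB2 (Bmax 4.7 pmol/mg). Incubated with [3H]-CP-55,940 (CB1 0.14 nM, Kd 0.18 nM; CB2 0.084 nM, Kd 0.31 nM) and increasing compound concentrations for 90 min at 30 °C. Non-specific binding defined with 10 […] 55212-2. IC50 by non-linear regression, converted to Ki by Cheng-Prusoff. Means of at least n = 3.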

[4] = test system: SH-SY5Y; test: Neuroprotective activity in human SH-SY5Y cells assessed as inhibition of amyloid beta (25 to 35)-induced cytotoxicity at 30 uM after 3 hrs by MTT assay; type: functional
Summary of the method: (§3)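 SH-SY5Y cells in DMEM with 10% FBS were seeded at 3 × 10⁴/well for 24 h. They were exposed for 3 h at 37 °C to HFIP-pretreated unaggregated Aβ25-35 with or without compound (1–30 range). Viability was read by MTT (5 mg/mL, 2 h; isopropanol; 570/690 nm) as % of untreated control. Percentage protection is given at the highest concentration. Mean ± SD of at least two experiments.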

[5] = molecular target: T2, Cannabinoid receptor 1 (Homo sapiens, UniProt P21554); test: Displacement of [3H]CP-55940 from human recombinant CB1 receptor expressed in HEK293 cells after 90 mins; type: cell-based; summary of the method: as §2
T2 sequence (P21554 whole entry): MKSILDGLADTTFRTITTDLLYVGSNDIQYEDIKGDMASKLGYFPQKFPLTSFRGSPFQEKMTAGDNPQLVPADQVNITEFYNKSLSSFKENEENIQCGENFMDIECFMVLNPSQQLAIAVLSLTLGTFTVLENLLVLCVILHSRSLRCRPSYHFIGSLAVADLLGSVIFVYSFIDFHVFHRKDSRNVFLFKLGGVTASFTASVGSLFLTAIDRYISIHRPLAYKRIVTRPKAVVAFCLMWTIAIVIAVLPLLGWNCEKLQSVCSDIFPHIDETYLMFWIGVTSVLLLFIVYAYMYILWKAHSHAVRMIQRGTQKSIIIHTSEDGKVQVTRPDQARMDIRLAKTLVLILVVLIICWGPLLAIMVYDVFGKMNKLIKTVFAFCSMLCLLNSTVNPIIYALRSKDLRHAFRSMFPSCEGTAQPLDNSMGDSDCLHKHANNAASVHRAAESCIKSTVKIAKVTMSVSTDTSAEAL

[6] = molecular target: Acetylcholinesterase (Homo sapiens, UniProt P22303); test: Inhibition of human recombinant AChE using acetylthiocholine iodide as substrate preincubated for 20 mins prior to substrate addition by Ellman's method; summary of the method: as §1
Chain of Acetylcholinesterase (P22303 whole entry): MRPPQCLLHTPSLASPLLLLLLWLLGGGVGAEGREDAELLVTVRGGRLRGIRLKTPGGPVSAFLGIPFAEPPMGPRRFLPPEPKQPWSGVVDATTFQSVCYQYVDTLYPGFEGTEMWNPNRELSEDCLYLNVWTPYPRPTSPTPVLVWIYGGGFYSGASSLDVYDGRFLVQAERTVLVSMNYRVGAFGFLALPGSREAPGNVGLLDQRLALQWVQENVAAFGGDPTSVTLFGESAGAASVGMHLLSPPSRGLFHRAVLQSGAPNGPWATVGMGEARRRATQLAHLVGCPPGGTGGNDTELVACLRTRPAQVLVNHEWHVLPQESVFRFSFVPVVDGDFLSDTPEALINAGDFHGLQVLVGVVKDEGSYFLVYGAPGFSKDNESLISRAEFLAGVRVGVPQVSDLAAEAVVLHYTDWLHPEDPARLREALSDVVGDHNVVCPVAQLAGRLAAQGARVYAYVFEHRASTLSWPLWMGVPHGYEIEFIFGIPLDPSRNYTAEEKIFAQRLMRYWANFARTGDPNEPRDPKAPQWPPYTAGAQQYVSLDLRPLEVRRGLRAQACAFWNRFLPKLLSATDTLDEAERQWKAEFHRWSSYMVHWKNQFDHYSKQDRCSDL

[7] = molecular target: Amyloid-beta precursor protein (Homo sapiens) (UniProt P05067); test: Inhibition of amyloid beta (25 to 35) binding to plasma membrane surface of human Sh-SY5Y cells at 30 uM after 30 mins by congo red-based spectrophotometry; type: cell-based
Chain of Amyloid-beta precursor protein (Homo sapiens) (P05067 whole entry): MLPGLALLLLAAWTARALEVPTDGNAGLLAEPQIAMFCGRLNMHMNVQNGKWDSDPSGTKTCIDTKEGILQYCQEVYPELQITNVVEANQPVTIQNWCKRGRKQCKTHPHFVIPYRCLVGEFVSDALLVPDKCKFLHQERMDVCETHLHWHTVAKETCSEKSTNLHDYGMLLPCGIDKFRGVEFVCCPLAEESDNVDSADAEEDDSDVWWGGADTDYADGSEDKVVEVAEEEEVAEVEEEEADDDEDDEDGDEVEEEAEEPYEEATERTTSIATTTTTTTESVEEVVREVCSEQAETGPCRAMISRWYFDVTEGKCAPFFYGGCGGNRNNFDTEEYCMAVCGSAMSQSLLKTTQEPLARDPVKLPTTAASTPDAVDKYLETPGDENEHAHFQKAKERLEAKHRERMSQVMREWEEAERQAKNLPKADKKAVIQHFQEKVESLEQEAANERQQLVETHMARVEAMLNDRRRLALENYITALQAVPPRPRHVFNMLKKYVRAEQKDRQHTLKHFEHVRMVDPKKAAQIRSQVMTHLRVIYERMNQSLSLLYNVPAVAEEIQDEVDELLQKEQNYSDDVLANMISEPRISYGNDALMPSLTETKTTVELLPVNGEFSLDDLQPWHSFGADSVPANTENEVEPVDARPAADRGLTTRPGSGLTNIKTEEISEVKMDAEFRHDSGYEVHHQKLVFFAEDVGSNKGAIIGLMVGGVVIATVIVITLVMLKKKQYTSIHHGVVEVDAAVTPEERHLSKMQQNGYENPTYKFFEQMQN
Summary of the method: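 SH-SY5Y cells were seeded at 5 × 10³/well for 24 h, then given fresh medium with Aβ25-35 and compound for 10, 20 and 30 min. After two PBS washes, bound peptide was stained with Congo red in PBS for 20 min. Absorbance was read at 540 nm and expressed as % of untreated cells.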

[8] = Inhibition of amyloid beta (25 to 35) fibril formation at 10 uM incubated up to 6 hrs by UV-Vis spectrophotometric analysis
Summary of the method: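 Aβ25-35 at 100 μM final, in 10 mM phosphate buffer pH 7.2, sonicated 1 min on addition. Compound added in MeOH at 10 μM final, with curcumin reference alongside. Polymerization followed by UV-vis at 190-380 nm over 0-6 h. Spectra of compound alone were subtracted. At least three independent runs.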

[9] = test system: SH-SY5Y; test: Neuroprotective effect in human SH-SY5Y cells assessed as inhibition of amyloid beta (25 to 35)-induced ROS production at 30 uM after 3 hrs by DHE-based fluorimetric analysis; type: functional, cell-based
Summary of the method: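 SH-SY5Y cells were seeded at 1 × 10⁴/well on culture slides for 24 h and treated with Aβ25-35 with or without compound for 3 h. ROS was measured with DHE loaded for 15 min in the dark, then 1 h in serum-free DMEM at 37 °C. Fluorescence microscopy covered four random fields of 50–100 cells each, scored as densitometry per cell versus untreated cells. Mean ± SD of three experiments.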

[10] = test system: SH-SY5Y; test: Neuroprotective activity in human SH-SY5Y cells assessed as inhibition of amyloid beta (25 to 35)-induced cytotoxicity after 3 hrs by MTT assay; type: functional, cell-based; summary of the method: as §3
[11] = molecular target: T1, Cannabinoid receptor 2; test: Displacement of [3H]CP-55940 from human recombinant CB2 receptor expressed in HEK293 cells at 25 uM after 90 mins; type: cell-based
Summary of the method: (§4)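 Membranes from HEK-293 cells stably expressing human recombinant CB1 or CB2 were incubated with [³H]-CP-55,940 (0.14 nM for CB1; 0.084 nM for CB2) plus test compound for 90 min at 30 °C. Non-specific binding was defined with WIN 55212-2. Percent displacement of bound radioligand at the maximum tested concentration is reported. At least n = 3 experiments.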

[12] = molecular target: T2, Cannabinoid receptor 1; test: Displacement of [3H]CP-55940 from human recombinant CB1 receptor expressed in HEK293 cells at 25 uM after 90 mins; type: cell-based; summary of the method: as §4
[13] = molecular target: T1, Cannabinoid receptor 2; test: Displacement of [3H]CP-55940 from human recombinant CB2 receptor expressed in HEK293 cells at 10 uM after 90 mins; type: cell-based
[14] = molecular target: T2, Cannabinoid receptor 1; test: Displacement of [3H]CP-55940 from human recombinant CB1 receptor expressed in HEK293 cells at 10 uM after 90 mins; type: cell-based; summary of the method: as §4
[15] = Ratio of curcumin IC50 to compound IC50 for amyloid beta (25 to 35)

Structure (SMILES) | IC50 [2] | IC50 ([6]; read-out: IC50) | inhibition [8] | EC50 [3] | Ki [3] | EC50 [5] | Ki [5] | IC50 [6] | Activity [13] | Activity [14] | also measured
COc1cc(/C=C/C(=O)CC(=O)/C=C/c2ccc(O)c(OC)c2)ccc1O [CURCUMIN] | – | – | – | – | – | – | – | – | – | – | IC50 [1]: 10 µM
Cc1cccc(C(=O)c2c(-c3cccc(OCCCCCCCN(C)Cc4ccccc4)c3)oc3ccccc23)c1 | 0.4 µM | 102 µM | 48% | – | – | – | – | – | – | – | Activity [3]: inactive; inhibition at 30 µM [4]: 46.2%; Activity [5]: inactive; inhibition [7]: Active; inhibition [9]: Active; inhibition [10]: Dose-dependent effect
CN(CCCCCCCOc1ccc(-c2oc3ccccc3c2C(=O)c2ccc(-c3ccccc3)cc2)cc1)Cc1ccccc1 | 88.9 µM | – | – | 7.06 µM | 1.79 µM | 7.74 µM | 3.12 µM | Not Active | – | – | Activity [11]: 86%; Activity [12]: 80%
COc1cccc(C(=O)c2c(-c3cccc(OCCCCCCCN(C)Cc4ccccc4)c3)oc3ccccc23)c1OC | 3.01 µM | – | – | – | – | – | – | Not Active | – | – | Activity [3]: inactive; Activity [5]: inactive
CN(CCCCCCCOc1ccc(-c2oc3ccccc3c2C(=O)c2ccc3ccccc3c2)cc1)Cc1ccccc1 | 89.1 µM | – | – | > 10 µM | > 10 µM | > 10 µM | > 10 µM | Not Active | 6.87% | 35.1% | –
CN(CCCCCCCOc1ccc(-c2oc3ccccc3c2C(=O)c2cccc3ccccc23)cc1)Cc1ccccc1 | 60.1 µM | 101 µM | 48% | > 10 µM | > 10 µM | > 10 µM | > 10 µM | – | 8.9% | 13.8% | –
COc1cc(OC)cc(C(=O)c2c(-c3cccc(OCCCCCCCN(C)Cc4ccccc4)c3)oc3ccccc23)c1 | 0.048 µM | – | – | – | – | – | – | Not Active | – | – | Activity [3]: inactive; Activity [5]: inactive
CN(CCCCCCCCOc1ccc(-c2cc3ccccc3o2)cc1)Cc1ccccc1 | 7.47 µM | – | Active | – | – | – | – | Not Active | – | – | –
CN(CCCCCCCCCOc1ccc(-c2cc3ccccc3o2)cc1)Cc1ccccc1 | 55.6 µM | – | – | – | – | – | – | Not Active | – | – | IC50 [1]: 5.5 µM
CN(CCCCCCCOc1ccc(-c2oc3ccccc3c2C(=O)c2ccc(OCCN3CCOCC3)cc2)cc1)Cc1ccccc1 | 21 µM | 39 µM | Active | 2.27 µM | 0.58 µM | 1.37 µM | 0.55 µM | – | 70.6% | 83.1% | –
CCN(CC)CCOc1cccc(C(=O)c2c(-c3ccc(OCCCCCCCN(C)Cc4ccccc4)cc3)oc3ccccc23)c1 | 1.81 µM | 37.1 µM | Active | 2.71 µM | 0.69 µM | 6.38 µM | 2.57 µM | – | 77.9% | 76.5% | –
CN(CCCCCCCOc1ccc(-c2cc3ccccc3o2)cc1)Cc1ccccc1 | – | – | – | > 10 µM | > 10 µM | 6.95 µM | 2.8 µM | – | 21.8% | 57.8% | –
CN(CCCCCCCOc1cccc(-c2cc3ccccc3o2)c1)Cc1ccccc1 | 3 µM | – | 81% | – | – | – | – | Not Active | – | – | IC50 [1]: 3.9 µM; Ratio IC50 [15]: 2.5
